Assay results gathered from unrelated publications.
Compare with care: the assays were run in different laboratories.
Observed: cell growth or viability

`CC(=O)OCCOC(=O)[C@]1(C)CC[C@]2(C)CC[C@]3(C)C4=CC=C5C(=CC(=O)C(O)=C5C)[C@]4(C)CC[C@@]3(C)[C@@H]2C1` gave an IC50 of 410 nM (MGC-803; MTT; 48 h).
`C[C@@H]1CCO[C@H]2Cn3cc(C(=O)NCc4ccc(F)cc4F)c(=O)c(O)c3C(=O)N12` gave an IC50 of 360000 nM (COS-7; ATP luminescence).
`O=C(Nc1ccc(Cl)cc1)c1ccc([N+](=O)[O-])o1` gave an IC50 of 1120 nM (NCI-H2030; resazurin; 96 h).
With `CC1=C(O)C(=O)C=C2C1=CC=C1[C@@]2(C)CC[C@@]2(C)[C@@H]3C[C@](C)(C(=O)OCCO)CC[C@]3(C)CC[C@]12C` the IC50 was 370 nM (MGC-803; MTT; 48 h).
`CC1(C)CC[C@]2(C(=O)O)CC[C@]3(C)C(=CC[C@@H]4[C@@]5(C)CC[C@H](O)C(C)(C)[C@@H]5CC[C@]43C)[C@@H]2C1` gave an IC50 of 78200 nM (ECa-109; MTT; 48 h).
For `CC1=C(O)C(=O)C=C2C1=CC=C1[C@@]2(C)CC[C@@]2(C)[C@@H]3C[C@](C)(C(=O)OCCCn4ccc5ccccc54)CC[C@]3(C)CC[C@]12C`, the IC50 was 1090 nM (MGC-803; MTT; 48 h).
`N[C@@H](CC(=O)N1CCN(C(c2ccc(F)cc2)c2ccc(F)cc2)CC1)C(=O)N1Cc2ccccc2C1` gave an IC50 of 40800 nM (Kasumi 1; ATP luminescence; 48 h).
`OCc1ccc2c(c1C#Cc1ccc(O)cc1)C(c1ccc(O)cc1)(c1ccc(O)cc1)c1cc(O)ccc1-2` gave an IC50 of greater than 50000 nM (MGC-803; MTT; 48 h).
`COCCCOC(=O)[C@]1(C)CC[C@]2(C)CC[C@]3(C)C4=CC=C5C(=CC(=O)C(O)=C5C)[C@]4(C)CC[C@@]3(C)[C@@H]2C1` has an IC50 of 400 nM (MGC-803; MTT; 48 h).
`CC(C)[C@H](N)C(=O)N1CCC[C@H]1B(O)O` gave an IC50 of greater than 60000 nM (Kasumi 1; ATP luminescence; 48 h).
`CC[C@H](C)C(=O)O[C@H]1C[C@H](O)C=C2C=C[C@H](C)[C@H](CC[C@@H](O)C[C@@H](O)CC(=O)O)[C@H]21` has an IC50 of greater than 200 µg/mL (SW480; SRB; 72 h).
For `CC(C)C[C@H](NC(=O)[C@H](Cc1ccccc1)NC(=O)c1cnccn1)B(O)O`, the IC50 was 9.1 nM (NCI-N87; ATP luminescence).
With `Nc1ccn([C@@H]2O[C@H](CO)[C@@H](O)C2(F)F)c(=O)n1` the IC50 was 8.9 nM (143B; resazurin; 72 h).
`CC1(C)[C@@H](O)CC[C@]2(C)[C@H]3C(=O)C=C4[C@@H]5C[C@@](C)(C(=O)O)CC[C@]5(C)CC[C@@]4(C)[C@]3(C)CC[C@@H]12` has an IC50 of 19000 nM (ECa-109; MTT; 48 h).
`CC1=C(O)C(=O)C=C2C1=CC=C1[C@@]2(C)CC[C@@]2(C)[C@@H]3C[C@](C)(C(=O)OCCCO)CC[C@]3(C)CC[C@]12C` has an IC50 of 290 nM (MGC-803; MTT; 48 h).
`C#C[C@@]1(O)[C@@H](CO)O[C@@H](n2ccc(N)nc2=O)[C@@H]1O` has an IC50 of 1.6 nM (FM3A/0; MTT; 72 h).
For `CC1=C(O)C(=O)C=C2C1=CC=C1[C@@]2(C)CC[C@@]2(C)[C@@H]3C[C@](C)(C(=O)OCCCOc4ccccc4)CC[C@]3(C)CC[C@]12C`, the IC50 was 460 nM (MGC-803; MTT; 48 h).
`CCOC(=O)c1[nH]c(Br)c(-c2ccc(SC)cc2)c1Br` gave an IC50 of 626 nM (MDA-MB-435; SRB).
`O=C(c1ccc(OCCN2CCCCC2)cc1)c1c(-c2ccc(O)cc2)sc2cc(O)ccc12` gave an IC50 of 20100 nM (COS-7; ATP luminescence).
The IC50 of `C#C[C@@]1(O)[C@@H](COP(=O)(O)OC[C@H]2O[C@@H](n3cc(F)c(=O)[nH]c3=O)C[C@@H]2O)O[C@@H](n2ccc(N)nc2=O)[C@@H]1O` is reported as 2.2 nM (FM3A/0; MTT; 72 h).
For `O=c1[nH]cc(F)c(=O)[nH]1`, the IC50 was 39000 nM (MGC-803; MTT; 48 h).
